Assay results taken from ChEMBL document CHEMBL3817773, “Antibacterial activities of fluorescent nano assembled triphenylamine phosphonium ionic liquids” (Bioorg Med Chem Lett, 2016).
Calls of active or inactive are those of the source. No cut-off for these calls is given here.

Legend:
Acinetobacter baumannii = assay: Antimicrobial activity against Acinetobacter baumannii ATCC 19606 after 18 to 20 hrs by broth dilution method; format: functional
In short: (§1)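 MICs measured against a panel of ESKAPE-representative strains, including S. aureus SA1199, at concentrations up to 64 mg/L.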

Staphylococcus aureus [1] = assay: Antimicrobial activity against multi-drug resistant Staphylococcus aureus SA1199B overexpressing NorA after 18 to 20 hrs by broth dilution method; format: functional
In short: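 MIC read against the NorA-overproducing S. aureus SA1199B, tested alongside its isogenic parent strain SA1199. Compounds were tested at concentrations up to 64 mg/L.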

Staphylococcus aureus [2] = assay: Antimicrobial activity against Staphylococcus aureus CIP 76.25 after 18 to 20 hrs by broth dilution method; format: functional; in short: as §1
Klebsiella aerogenes = assay: Antimicrobial activity against Enterobacter aerogenes ATCC 13048 after 18 to 20 hrs by broth dilution method; format: functional; in short: as §1
Pseudomonas aeruginosa = assay: Antimicrobial activity against Pseudomonas aeruginosa CIP 100720 after 18 to 20 hrs by broth dilution method; format: functional; in short: as §1
Klebsiella pneumoniae = assay: Antimicrobial activity against Klebsiella pneumoniae CIP 82.91 after 18 to 20 hrs by broth dilution method; format: functional; in short: as §1
Staphylococcus aureus [3] = assay: Antimicrobial activity against Staphylococcus aureus SA1199 after 18 to 20 hrs by broth dilution method; format: functional; in short: as §1
Escherichia coli = assay: Antimicrobial activity against Escherichia coli CIP 54.8 after 18 to 20 hrs by broth dilution method; format: functional; in short: as §1
HepG2 = assay: Cytotoxicity against human HepG2 cells assessed as reduction in cell viability after 24 hrs by WST1 assay; format: cell-based; settings: HepG2, 24 h
Enterococcus faecium = assay: Antimicrobial activity against Enterococcus faecium DSMZ 20477 after 18 to 20 hrs by broth dilution method; format: functional; in short: as §1
Staphylococcus aureus [4] = assay: Inhibition of metabolic activity in Staphylococcus aureus CIP 76.25 assessed as inhibition of resazurin reduction to resorufin at 2 mg/L treated for 15 mins measured over 2 to 6 hrs by CellTiter-Blue assay; format: functional, organism-based
In short: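 S. aureus CIP 7625 was treated 15 min with 2 mg/L, then metabolic activity was monitored as the rate of resazurin reduction to resorufin, compared with the untreated control.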

Staphylococcus aureus [5] = assay: Growth inhibition of Staphylococcus aureus CIP 76.25 at 2 mg/L by time kill assay relative to control; format: functional, organism-based
In short: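 S. aureus CIP 7625 proliferation was followed by absorbance at 600 nm, with or without 2 mg/L, against an untreated control curve.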

Staphylococcus aureus [6] = assay: Bactericidal activity against Staphylococcus aureus CIP 76.25 assessed as log reduction in bacterial count at 2 mg/L after 30 mins by time kill assay relative to control; format: functional
In short: (§2)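 Time-kill assay on S. aureus CIP 7625 exposed to 2 mg/L, with untreated control in parallel. Viability was followed by CFU counts over time, and log10 CFU/mL reduction was read at 30 min and 2 h of incubation.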

Staphylococcus aureus [7] = assay: Drug uptake in Staphylococcus aureus CIP 76.25 at 2 mg/L after 1.7 to 35 sec by fluorescence microscopic analysis; format: ADME, organism-based; settings: in vivo
In short: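 Uptake was tracked through the intrinsic fluorescence of the triphenylamine moiety, using fluorescence microscopy of bacteria during incubation to follow accumulation kinetics over seconds.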

Staphylococcus aureus [8] = assay: Bactericidal activity against Staphylococcus aureus CIP 76.25 assessed as log reduction in bacterial count at 2 mg/L after 2 hrs by time kill assay relative to control; format: functional; in short: as §2
Staphylococcus aureus [9] = assay: Drug uptake in Staphylococcus aureus CIP 76.25 at 2 mg/L after 1.7 to 35 sec by phase contrast microscopic analysis; format: ADME, organism-based; settings: in vivo

| Structure (SMILES) | MIC (Acinetobacter baumannii) | MIC (Staphylococcus aureus [1]) | MIC (Staphylococcus aureus [2]) | MIC (Klebsiella aerogenes) | MIC (Pseudomonas aeruginosa) | MIC (Klebsiella pneumoniae) | MIC (Staphylococcus aureus [3]) | MIC (Escherichia coli) | IC50 (HepG2) | MIC (Enterococcus faecium) | inhibition (Staphylococcus aureus [4]) | growth inhibition (GI) (Staphylococcus aureus [5]) | Activity (Staphylococcus aureus [6]) | Drug uptake (Staphylococcus aureus [7]) | Activity (Staphylococcus aureus [8]) | Drug uptake (Staphylococcus aureus [9]) |
| --- | --- | --- | --- | --- | --- | --- | --- | --- | --- | --- | --- | --- | --- | --- | --- | --- |
| CCCCCC[P+](CCCC)(CCCC)CCCC.[I-] | > 64 µg/mL | > 64 µg/mL | > 64 µg/mL | > 64 µg/mL | > 64 µg/mL | > 64 µg/mL | > 64 µg/mL | > 64 µg/mL | 0.189 µg/mL | > 64 µg/mL |  |  |  |  |  |  |
| CCCC[P+](CCCC)(CCCC)CCCCCCOC.[Br-] | > 64 µg/mL | > 64 µg/mL | > 64 µg/mL | > 64 µg/mL | > 64 µg/mL | > 64 µg/mL | > 64 µg/mL | > 64 µg/mL | 0.712 µg/mL | > 64 µg/mL |  |  |  |  |  |  |
| CCCC[P+](CCCC)(CCCC)CCCCCCOCc1ccc(N(c2ccccc2)c2ccccc2)cc1 |  |  |  |  |  |  |  |  |  |  | Active | Active |  |  |  |  |
| CCCC[P+](CCCC)(CCCC)CCCCCCOCc1ccc(N(c2ccccc2)c2ccccc2)cc1.[Br-] | 16 µg/mL | 0.5 µg/mL | 0.5 µg/mL | 32 µg/mL | > 64 µg/mL | 8 µg/mL | 0.5 µg/mL | 16 µg/mL | < 0.124 µg/mL | 1 µg/mL |  |  | >3 log10CFU/ml | Active | >4 log10CFU/ml | Active |
| CCCCCC[P+](CCCC)(CCCC)CCCC.[Br-] | > 64 µg/mL | > 64 µg/mL | > 64 µg/mL | > 64 µg/mL | > 64 µg/mL | > 64 µg/mL | > 64 µg/mL | > 64 µg/mL | < 0.124 µg/mL | > 64 µg/mL |  |  |  |  |  |  |
| CCCCCC[P+](CCCC)(CCCC)CCCC.[Cl-] | > 64 µg/mL | > 64 µg/mL | > 64 µg/mL | > 64 µg/mL | > 64 µg/mL | > 64 µg/mL | > 64 µg/mL | > 64 µg/mL | 5.42 µg/mL | > 64 µg/mL |  |  |  |  |  |  |
| CCCC[P+](CCCC)(CCCC)CCCCCCOCc1ccc(N(c2ccccc2)c2ccccc2)cc1.[I-] | 16 µg/mL | 1 µg/mL | 1 µg/mL | 32 µg/mL | 32 µg/mL | 16 µg/mL | 1 µg/mL | 16 µg/mL | < 0.124 µg/mL | 2 µg/mL |  |  |  |  |  |  |
| CCCC[P+](CCCC)(CCCC)CCCCCCOCc1ccc(N(c2ccccc2)c2ccccc2)cc1.[Cl-] | 16 µg/mL | 0.5 µg/mL | 1 µg/mL | 16 µg/mL | 32 µg/mL | 16 µg/mL | 0.5 µg/mL | 16 µg/mL | < 0.124 µg/mL | 1 µg/mL |  |  |  |  |  |  |
| c1ccc(N(c2ccccc2)c2ccccc2)cc1 | > 64 µg/mL | > 64 µg/mL | > 64 µg/mL | > 64 µg/mL | > 64 µg/mL | > 64 µg/mL | > 64 µg/mL | > 64 µg/mL | < 0.124 µg/mL | > 64 µg/mL |  |  |  |  |  |  |
